# Most compounds without a hit are left out; they make up all but 1.6% or so of the library.
# ARFGAP1 inh: inhibits rat ARF GTPase activating protein 1; inhibition, % at 16.5 µM; actives 0.26% (n = 360,000); AID 651572; Q62848; Arfgap1-stimulated ARF1 GTP hydrolysis, GDP FP detection;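 active = inhibition above a per-plate limit, mean inhibition of low control wells plus 3 SD, cut at about 25% in these data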;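 note: 0% = DMSO wells with enzyme and 100% = wells lacking Arfgap1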
# Target sequence (Q62848 1-136 limits assumed): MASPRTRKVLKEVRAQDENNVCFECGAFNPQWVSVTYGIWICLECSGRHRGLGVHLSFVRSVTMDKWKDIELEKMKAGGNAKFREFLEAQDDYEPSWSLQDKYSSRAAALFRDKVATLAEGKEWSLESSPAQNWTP
#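 Replicates: Single well per compound | Assay system: Truncated rat Arfgap1 GAP domain | Control set: No-Arfgap1 wells (100%) versus DMSO full-reaction wells (0%) | Times: Enzyme reaction 120 min at 25 °C after 20 min preincubation | Reagent: Human ARF1(Δ1-17)-GTP substrate | Measured by: Tracer-displacement fluorescence polarization with EDTA stop, 620/688 nm | Measure: Percent inhibition of Arfgap1-stimulated GTP hydrolysis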
# Neddyl block: blocks human cullin neddylation | actives 0.58% (n = 360,000) | P61081+Q13564 | inhibition, % at 25 µM | TR-FRET cullin neddylation, biochemical; in the data active = inhibition above about 36%
# H9c2 protect: protects H9c2 cardiomyocytes from peroxide injury | AID 588492 | actives 0.63% (n = 360,000) | H2O2 injury protection, ATPLite, 2 h | protection from H2O2 cell death, % at 20 µM;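 active = compounds giving at least 50% protection of heart cells from peroxide-induced death in the single-dose screen, raw or plate-pattern-corrected value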;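 note: 0% = DMSO wells with peroxide and 100% = DMSO wells without peroxide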
# ASAP1 inh: blocks human ASAP1-stimulated Arf1 GTP hydrolysis; inhibition, % at 16.5 µM; actives 0.19% (n = 360,000); AID 624377; Q9ULH1; GDP FP detection; in the data active = inhibition above about 25%;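 note: 0% = vehicle with enzyme and substrate and 100% = no enzyme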
# Target sequence (Q9ULH1 325-724 limits assumed): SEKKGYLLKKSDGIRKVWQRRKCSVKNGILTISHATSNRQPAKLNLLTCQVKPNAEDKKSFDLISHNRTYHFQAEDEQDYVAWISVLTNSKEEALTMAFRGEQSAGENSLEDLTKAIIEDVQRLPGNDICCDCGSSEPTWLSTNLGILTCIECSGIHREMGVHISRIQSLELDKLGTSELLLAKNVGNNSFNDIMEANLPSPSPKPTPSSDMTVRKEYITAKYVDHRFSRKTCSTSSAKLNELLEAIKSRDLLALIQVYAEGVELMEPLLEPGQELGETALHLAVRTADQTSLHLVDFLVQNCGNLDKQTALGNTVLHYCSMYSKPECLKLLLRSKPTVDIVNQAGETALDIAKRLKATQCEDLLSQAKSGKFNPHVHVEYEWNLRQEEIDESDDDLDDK
# ASAP1 GAP conf: ASAP1 inhibition confirmed. shares compounds with ASAP1 inh. ASAP1-stimulated Arf1 GTPase, GDP fluorescence polarization. inhibition, % at 16.5 µM. actives 37% (n = 620);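 active = mean inhibition over triplicates exceeds the hit threshold derived for the earlier primary screening run, cut at about 25% in these data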
# * marks the source's active call; other numbers are inactive results; x = not tested or not shown.
SMILES,ARFGAP1 inh,Neddyl block,H9c2 protect,ASAP1 inh,others
CCOC(=O)C1CCN(c2cc3c(cc2NC(=O)c2ccc(OC)c(OC)c2)n(C)c(=O)n3C)CC1,-4.8,21.4,54.5*,0.0,
O=C(CN1CCCCC1)Nc1nc(-c2ccc(Cl)cc2)cs1,6.9,-8.0,-7.1,2.0,
N/C(=N\N=C\c1ccnc2ccccc12)SC1CC(=O)N(c2ccc(Br)cc2)C1=O (stereo not drawn),10.8,-8.9,-7.5,60.9*,ASAP1 GAP conf=87.5*
Cc1cc(C)cc([C@H]2C[C@]34CN(C(=O)OC(C)(C)C)S(=O)(=O)[C@H]3C[C@H]2O4)c1,-3.9,x,x,8.5,
CN1CCN(c2ccccc2NC(=O)c2ccc(-c3cccc([N+](=O)[O-])c3)o2)CC1,-4.6,-11.1,77.0*,-4.3,
Cc1ccc(NC(=O)CSc2ncccc2C(=O)Oc2cccc([N+](=O)[O-])c2)cc1Cl,7.2,-2.4,-6.8,44.0*,ASAP1 GAP conf=39.0*
NC(=O)c1cccc2c1C(=O)N(C1CCCCC1)C2,0.8,11.7,77.5*,-2.8,
O=[N+]([O-])c1ccc(SN2CCCCC2)c([N+](=O)[O-])c1,-16.6,x,x,-0.3,
COc1ccccc1C(=O)N1CCN(C(=O)[C@H]2O[C@@H](n3cnc(C(N)=O)n3)[C@H](O)[C@@H]2O)CC1,-0.1,x,x,1.2,
O=C(NCc1ccco1)C12CN(Cc3ccccc3)CC1C(c1ccc([N+](=O)[O-])cc1)=NO2 (stereo not drawn),15.2,-28.4,-0.4,5.8,
CCOC(=O)N1CCN(S(=O)(=O)c2ccc(C(=O)NNc3nc4c(C)cccc4s3)cc2)CC1,-4.9,7.8,50.4*,-6.7,
Cc1ccc(S(=O)(=O)N(CC2CO2)c2cc(Cl)ccc2Cl)cc1 (stereo not drawn),10.3,2.1,4.7,28.2*,ASAP1 GAP conf=0.6
COc1ccccc1/C=N/NC(=O)c1ccc(Br)cc1,-2.5,0.4,-0.5,-17.6,
Cn1nc(C(C)(C)C)cc1NC(=O)C1(C)CCN1C(=O)C1(c2ccccc2)CC1 (stereo not drawn),-2.6,5.2,0.3,25.4*,ASAP1 GAP conf=0.2
COc1ccc(-n2c3nc4ccccc4nc3c3c(=N)oc(C)nc32)cc1,11.8,36.4,4.1,29.6*,ASAP1 GAP conf=9.7
O=C(O)COc1ccccc1/C=N/NC(=O)Cc1csc(Nc2cccc(C(F)(F)F)c2)n1,22.1,5.6,-8.1,36.5*,ASAP1 GAP conf=5.8
CCOC(=O)C1=CCN(S(=O)(=O)c2ccc(Cl)cc2)C1c1ccc(Br)cc1 (stereo not drawn),-6.3,x,x,5.5,
Cc1cc(C)c2cc(N)c(Cl)nc2n1,1.2,16.4,3.4,-0.3,
CCc1cc(=O)oc2cc(OC(C)C(=O)O)c(Cl)cc12 (stereo not drawn),1.7,19.6,1.9,27.0*,ASAP1 GAP conf=-6.4
Nc1nnnn1/N=C/c1cc(Br)ccc1O,-2.9,7.9,1.9,-6.4,
CC(C)C[C@H]1COc2cc(NCc3ccc(Cl)c(Cl)c3)ccc2S(=O)(=O)N1,-4.2,x,x,-4.5,
COC(=O)C1=C(C)N(Cc2ccccc2C(F)(F)F)C(=NCc2ccc(OC)cc2)NC1CCc1ccccc1 (stereo not drawn),-0.5,x,x,-7.0,
COc1ccccc1N(C(=O)c1snc(C(N)=O)c1N)C(C(=O)NCc1ccccc1)c1ccc(C)o1 (stereo not drawn),-1.2,x,1.0,-7.8,
CC1CCN(C(=O)c2[nH]cnc2C(=O)N[C@@H](C)C(=O)OCc2ccccc2)CC1,-9.9,-12.9,-7.9,24.9*,ASAP1 GAP conf=2.4
CN(C)C(=O)c1ccc2c3c(cccc13)CC2,-11.8,-2.7,1.7,-4.5,
SMILES,ARFGAP1 inh,Neddyl block,H9c2 protect,ASAP1 inh,others
Cc1cc(C)c(C#N)c(SCc2cn3c(C)cccc3n2)n1,18.5,-2.5,10.8,24.7*,ASAP1 GAP conf=18.5
CCc1nc2ccc(C(=O)NCCOc3ccc(OC)cc3)cn2c1N(C)C(=O)Cc1ccccc1,13.4,10.4,9.8,-2.2,
Clc1ccc2nc(C(Cl)(Cl)Cl)[nH]c2c1,18.8,6.3,5.7,-1.2,
COC(=O)CNC(=O)CNC(=O)c1nn(-c2ccc(OC)c(OC)c2)c(=O)c2ccccc12,4.0,-15.3,-9.0,2.2,
O=C(Oc1ccc(Br)cc1)C1CCN(C2=NS(=O)(=O)c3ccccc32)CC1,0.3,7.5,-10.7,24.7*,ASAP1 GAP conf=4.6
CCC(=O)c1ccc(OC(=O)C2CCN(C3=NS(=O)(=O)c4ccccc43)CC2)cc1,-2.6,-13.3,6.9,26.7*,ASAP1 GAP conf=8.9
COc1ccc(C(C[N+](=O)[O-])c2c(C)[nH]n(-c3ccccc3)c2=O)cc1 (stereo not drawn),25.4*,-0.7,5.4,30.1*,ASAP1 GAP conf=14.4
CCn1c(NC(=O)c2ccccc2)nc2ccccc21,18.5,12.7,8.5,-17.5,
COc1ccc2c(ccc[n+]2[O-])c1,8.5,-16.1,1.6,-1.0,
COC(=O)c1cc2c(c3c4cc(OC)ccc4n(S(=O)(=O)c4ccc(OC)cc4)c13)C(=O)N(Cc1ccc(N(C)C)cc1)C2,2.5,x,x,11.5,
Cc1cc(Nc2cc(Cl)nc(Sc3ccc(NC(=O)C4CC4)cc3)n2)n[nH]1,18.2,-7.0,4.2,29.6*,ASAP1 GAP conf=22.1
Cc1cccc(NC(=O)CNC(=O)[C@H](CCc2ccccc2)NC(=O)[C@H]2O[C@@H](n3cnc4c(N)ncnc43)[C@H](O)[C@@H]2O)c1C,-9.4,x,x,1.4,
COc1ccc(-c2nn(-c3ccccc3)cc2/C=C/C(=O)N2CCN(c3ccccn3)CC2)cc1,-1.2,36.8,68.2*,14.2,
C[C@H](NC(=O)c1nc[nH]c1C(=O)N1CCN(C(=O)OC(C)(C)C)CC1)C(=O)OCc1ccccc1,0.2,-1.7,14.5,-0.3,
COc1ccc(/C=N/NC(=O)CNC(=O)/C=C/c2ccccc2OC)cc1,17.3,5.0,2.9,-4.3,
Cc1ccc(C(=O)Nc2cccc(NC(=O)c3ccc(C)c([N+](=O)[O-])c3)n2)cc1[N+](=O)[O-],5.1,-0.8,1.1,28.4*,ASAP1 GAP conf=28.4*
CC(C)CC(=O)NC(=S)Nc1ccc(NC(=O)c2cccs2)cc1,5.7,-1.3,-13.1,25.4*,ASAP1 GAP conf=4.3
C=CCCC1CN(Cc2ccc(OC)cc2)S(=O)(=O)c2c(cccc2N(C)S(=O)(=O)c2ccc(C)cc2)O1 (stereo not drawn),-6.9,x,x,-5.7,
C[C@H](CCC(=O)OCc1cn(CC(=O)c2ccc(O)cc2)nn1)C1CC[C@H]2[C@@H]3CC[C@@H]4C[C@H](O)CC[C@]4(C)[C@H]3C[C@H](O)[C@]12C (stereo partly drawn),24.3,-10.7,-17.6,28.9*,ASAP1 GAP conf=16.8
Cc1ccc(F)c(S(=O)(=O)NC(=O)C2(C)CCN2C(=O)Cc2cccc3ccccc23)c1 (stereo not drawn),6.5,4.3,-4.5,-10.6,
CN(C(=O)COc1ccc2ccc(=O)oc2c1)C1CCS(=O)(=O)C1 (stereo not drawn),4.5,23.5,7.0,27.9*,ASAP1 GAP conf=5.8
COc1cc(NC(=O)Cc2ccccc2)ccc1NC(=O)Cc1ccccc1,7.8,4.5,-4.3,29.5*,ASAP1 GAP conf=2.5
CCOC(=O)Cn1c(-c2ccccc2)nc2ccccc2c1=O,4.2,-9.2,8.9,25.6*,ASAP1 GAP conf=-0.1
O=C(COc1c(F)c(F)c(C(F)(F)F)c(F)c1F)Nc1ccc(N2CCOCC2)c(Cl)c1,6.1,2.9,-19.6,25.0*,ASAP1 GAP conf=7.2
CCCNC(=O)c1ccc2c(=O)c(O)c(-c3ccc(F)cc3)[nH]c2c1,x,x,57.1*,x,
Cc1cccc(/C=N/NC(=O)C(C)Nc2cccc3ccccc23)n1 (stereo not drawn),15.1,-28.0,-12.0,29.0*,ASAP1 GAP conf=6.4
C/C=C(/C)C(=O)O[C@@H]1[C@H](OC(=O)C=C(C)C)c2c(ccc3ccc(=O)oc23)OC1(C)C,-0.8,6.6,-17.0,26.1*,ASAP1 GAP conf=3.0
CCN1CCN(Cc2ccc(NC(=O)c3cc(NC(=O)c4ccc5n[nH]nc5c4)cc(OC)c3)cc2C(F)(F)F)CC1,9.1,1.0,0.6,23.0,
